ChEMBL document CHEMBL1132919, “Structure-activity studies for a novel series of tricyclic substituted hexahydrobenz[e]isoindole alpha(1A) adrenoceptor antagonists as potential agents for the symptomatic treatment of benign prostatic hyperplasia (BPH)” (J Med Chem, 2000)

How the values were obtained:
[1] = species on record: Rattus norvegicus; experiment: Antagonist dissociation constant in rat spleen; conditions: read-out: pA2 (converted)
[2] = species on record: Rattus norvegicus; experiment: Antagonist dissociation constant in rat vas deferens; conditions: read-out: pA2 (converted)
[3] = species on record: Canis familiaris; experiment: (§1) Intraurethral pressure (IUP) in Beagle dogs values are expressed as pseudo pA2 values.; conditions: Canis lupus familiaris, Urethra, read-out: pA2 (converted)
[4] = species on record: Rattus norvegicus; experiment: Determination Pseudo pED50 in Spontaneously Hypertensive Rat (SHR) model; format: functional
Outline: (§2)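 Male SHR (300-325 g), briefly anesthetized with Penthrane, catheterized in femoral artery (MAP) and vein (dosing). After 2.5 h recovery and a 30 min predose control period, one iv antagonist dose per rat in an ascending paradigm; MAP and HR recorded over 60 min. Trapezoidal AUC of percent change in MAP (T60 AUC); ED50 is the dose lowering MAP by 50% of normotensive.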

[5] = species on record: Canis familiaris; experiment: Antagonist dissociation constant in dog prostate; conditions: Canis lupus familiaris, Prostate gland, read-out: pA2 (converted)
[6] = molecular target: T1, Alpha-1D adrenergic receptor (Rattus norvegicus, UniProt P23944); experiment: In vitro binding affinity using [3H]prazosin as radioligand against alpha-1D adrenergic receptor expressed in LTK cell; format: cell-based
T1 sequence (P23944 whole entry): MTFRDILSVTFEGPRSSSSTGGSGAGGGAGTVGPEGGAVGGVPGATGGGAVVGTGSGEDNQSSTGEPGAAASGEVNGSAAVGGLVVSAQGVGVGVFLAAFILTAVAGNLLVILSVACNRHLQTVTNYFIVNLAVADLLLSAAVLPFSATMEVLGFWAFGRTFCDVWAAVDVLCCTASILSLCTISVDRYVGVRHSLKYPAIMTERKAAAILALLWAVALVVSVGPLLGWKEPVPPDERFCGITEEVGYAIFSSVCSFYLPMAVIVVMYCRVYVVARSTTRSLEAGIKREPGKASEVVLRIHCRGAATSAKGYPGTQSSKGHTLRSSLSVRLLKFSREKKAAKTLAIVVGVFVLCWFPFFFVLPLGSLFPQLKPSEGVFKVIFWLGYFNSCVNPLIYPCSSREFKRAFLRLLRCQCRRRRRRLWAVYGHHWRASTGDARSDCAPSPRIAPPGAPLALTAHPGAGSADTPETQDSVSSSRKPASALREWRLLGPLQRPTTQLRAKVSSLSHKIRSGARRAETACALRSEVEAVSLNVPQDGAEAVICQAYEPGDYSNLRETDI
Outline: (§3)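 Membranes from mouse LTK- fibroblasts stably expressing cloned hamster α1B or rat α1D, grown in roller bottles, frozen in liquid N2 and stored at -70 °C. Incubated with [3H]-prazosin ~200 pM, ~0.1 mg protein per tube, in 50 mM Tris-HCl pH 7.4 for 60 min at 25 °C; nonspecific binding defined by 10^-5 M phentolamine (final).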

[7] = molecular target: T2, Alpha-1A adrenergic receptor (Rattus norvegicus, UniProt P43140); experiment: In vitro binding affinity using [3H]prazosin as radioligand against alpha-1A adrenergic receptor
T2 sequence (P43140 whole entry): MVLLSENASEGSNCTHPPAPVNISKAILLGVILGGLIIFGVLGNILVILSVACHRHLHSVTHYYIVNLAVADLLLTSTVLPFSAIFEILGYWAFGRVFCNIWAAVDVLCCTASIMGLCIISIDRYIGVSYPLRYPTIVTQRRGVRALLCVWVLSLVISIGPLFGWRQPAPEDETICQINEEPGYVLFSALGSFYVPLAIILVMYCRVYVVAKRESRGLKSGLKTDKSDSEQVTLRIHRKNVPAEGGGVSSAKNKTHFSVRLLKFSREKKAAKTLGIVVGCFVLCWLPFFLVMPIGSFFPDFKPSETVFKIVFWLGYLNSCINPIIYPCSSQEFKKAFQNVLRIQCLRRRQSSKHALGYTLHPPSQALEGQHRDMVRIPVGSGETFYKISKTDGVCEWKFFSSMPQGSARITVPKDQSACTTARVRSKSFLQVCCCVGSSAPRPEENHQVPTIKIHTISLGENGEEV
Outline: (§4)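 Binding to pharmacologically defined α1A site in rat submaxillary gland membranes; [3H]-prazosin ~200 pM, nonspecific binding with 10^-5 M phentolamine (final); ~0.1 mg protein per tube in 50 mM Tris-HCl pH 7.4, 60 min at 25 °C.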

[8] = molecular target: T3, Alpha-1B adrenergic receptor (Mesocricetus auratus, UniProt P18841); experiment: In vitro binding affinity using [3H]prazosin as radioligand against alpha-1B adrenergic receptor expressed in LTK cell; format: cell-based; outline: as §3
T3 sequence (P18841 whole entry): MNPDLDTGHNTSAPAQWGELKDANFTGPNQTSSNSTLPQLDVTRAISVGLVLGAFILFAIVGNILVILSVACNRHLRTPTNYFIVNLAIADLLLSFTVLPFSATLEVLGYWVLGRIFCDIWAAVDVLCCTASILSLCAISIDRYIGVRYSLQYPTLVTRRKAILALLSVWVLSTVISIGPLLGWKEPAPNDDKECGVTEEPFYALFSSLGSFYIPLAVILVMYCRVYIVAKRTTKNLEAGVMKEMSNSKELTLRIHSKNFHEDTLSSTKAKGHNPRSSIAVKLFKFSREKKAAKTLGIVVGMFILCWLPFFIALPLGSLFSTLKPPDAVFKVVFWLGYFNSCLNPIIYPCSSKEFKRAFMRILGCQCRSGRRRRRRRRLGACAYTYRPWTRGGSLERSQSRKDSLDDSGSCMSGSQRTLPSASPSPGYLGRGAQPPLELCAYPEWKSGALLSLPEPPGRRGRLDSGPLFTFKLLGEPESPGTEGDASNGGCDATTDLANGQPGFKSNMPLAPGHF

[9] = species on record: Rattus norvegicus; experiment: Determination of Pseudo pED50 in Spontaneously Hypertensive Rat (SHR) model. Number determinations => 3.; format: functional; outline: as §2
[10] = species on record: Cricetulus griseus; experiment: Ratio between Ki(alpha-1b)/Ki(alpha1A)
[11] = molecular target: T3, Alpha-1B adrenergic receptor; experiment: In vitro binding affinity using [3H]prazosin as radioligand against adrenoceptor alpha 1b expressed in LTK cell; format: cell-based; outline: as §3
[12] = molecular target: T1, Alpha-1D adrenergic receptor; experiment: In vitro binding affinity using [3H]prazosin as radioligand against adrenoceptor alpha 1d expressed in LTK cell; format: cell-based; outline: as §3
[13] = molecular target: T2, Alpha-1A adrenergic receptor; experiment: In vitro binding affinity using [3H]prazosin as radioligand against adrenoceptor alpha 1A; outline: as §4
[14] = species on record: Rattus norvegicus; experiment: Antagonist dissociation constant in rat spleen, number of determinations => 3.; conditions: read-out: pA2 (converted)
[15] = species on record: Canis familiaris; experiment: as §1; format: functional, Canis lupus familiaris, Urethra
[16] = species on record: Rattus norvegicus; experiment: Pseudo ED50 in Spontaneously Hypertensive Rat (SHR) model. Number determinations => 3.; format: functional; outline: as §2
[17] = species on record: Rattus norvegicus; experiment: Pseudo ED50 in Spontaneously Hypertensive Rat (SHR) model; format: functional; outline: as §2
[18] = species on record: Rattus norvegicus; experiment: Antagonist dissociation constant in rat vas deferens, number of determinations => 3.; conditions: read-out: pA2 (converted)
[19] = species on record: Canis familiaris; experiment: Antagonist dissociation constant in dog prostate, number of determinations => 3.; conditions: Canis lupus familiaris, Prostate gland; read-out: pA2 (converted)

## COc1cc2nc(N3CCN(C(=O)C4COc5ccccc5O4)CC3)nc(N)c2cc1OC (stereo unspecified) [DOXAZOSIN]
[1]
  Kb: 0.309 nM
[2]
  Kb: 2.04 nM
[3]
  Kb: 75.9 nM
[4]
  pED50: 6.5

## COc1cccc2c1CC[C@H]1CN(CCn3c(=O)[nH]c4c(sc5ncccc54)c3=O)C[C@@H]21
[5]
  Kb: 1.66 nM
[1]
  Kb: 16.2 nM
[2]
  Kb: 2.24 nM
[6]
  Ki: 0.69 nM
[7]
  Ki: 0.59 nM
[8]
  Ki: 6.12 nM
[3]
  Kb: 5.62 nM
[9]
  pED50: 5.35
[10]
  Selectivity ratio: 10.4

## COc1cccc2c1CC[C@H]1CN(CCn3c(=O)[nH]c4c(sc5ccc(Cl)nc54)c3=O)C[C@@H]21
[11]
  Ki: 4.15 nM
[12]
  Ki: 0.61 nM
[13]
  Ki: 0.38 nM

## COc1cc2nc(N3CCN(C(=O)C4CCCO4)CC3)nc(N)c2cc1OC (stereo unspecified) [TERAZOSIN]
[14]
  Kb: 2.51 nM
[15]
  IUP: 7.02
[16]
  SHR: 6.64

## COc1cccc2c1CC[C@H]1CN(CCn3c(=O)[nH]c4c(sc5cccnc54)c3=O)C[C@@H]21
[5]
  Kb: 0.776 nM
[1]
  Kb: 12.9 nM
[2]
  Kb: 1.17 nM
[6]
  Ki: 0.51 nM
[8]
  Ki: 3.39 nM
[3]
  Kb: 6.76 nM
[17]
  pED50: 5.33

## COc1cc2nc(N(C)CCCNC(=O)C3CCCO3)nc(N)c2cc1OC (stereo unspecified) [ALFUZOSIN]
[14]
  Kb: 4.9 nM
[18]
  Kb: 24.5 nM
[15]
  IUP: 6.87
[16]
  SHR: 6.58

## CCOc1ccccc1OCCN[C@H](C)Cc1ccc(OC)c(S(N)(=O)=O)c1 [TAMSULOSIN]
[14]
  Kb: 0.204 nM
[18]
  Kb: 0.339 nM
[11]
  Ki: 0.2 nM
[15]
  IUP: 8.87
[16]
  SHR: 7.33

## COc1cccc2c1CC[C@H]1CN(CCn3c(=O)[nH]c4c(sc5cncnc54)c3=O)C[C@@H]21
[6]
  Ki: 3.74 nM
[7]
  Ki: 1.62 nM
[8]
  Ki: 15.9 nM
[10]
  Selectivity ratio: 9.8

## COc1cccc2c1CC[C@H]1CN(CCn3c(=O)[nH]c4c(sc5cc(C(F)(F)F)ccc54)c3=O)C[C@@H]21
[6]
  Ki: 6.84 nM
[7]
  Ki: 9.27 nM
[8]
  Ki: 23.8 nM
[10]
  Selectivity ratio: 2.56

## COc1cccc2c1CC[C@H]1CN(CCn3c(=O)[nH]c4c(sc5ncc(Cl)nc54)c3=O)C[C@@H]21
[19]
  Kb: 0.447 nM
[14]
  Kb: 44.7 nM
[18]
  Kb: 1.1 nM
[11]
  Ki: 35.1 nM
[12]
  Ki: 3.83 nM
[15]
  IUP: 8.28
[16]
  SHR: 4.77
[13]
  Ki: 0.69 nM
